Test results: ChEMBL document CHEMBL4689842, “EUbOPEN Chemogenomics Library wave 1” (2021)

Tested on: Fibroblast
Test: Multiplex assay against human fibroblast
Format: toxicity, cell-based
How it was run: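 Hoechst33342, BioTracker Green Microtubule Cytoskeleton Dye, MitoTracker Red and Annexin V Alexa Fluor 680 were added to live cells at seeding, and imaging on a CQ1 microscope at 37°C and 5% CO2 followed compound addition. Gating by CellPathfinder machine learning separated cells into Hoechst high-intensity objects or normal cells, then normal cells into healthy, pyknosed or fragmented nuclei, then pyknosed cells into mitotic or apoptotic. Per cents of healthy-nucleus cells are reported for the tubulin, mitochondrial-mass and membrane-permeability phenotypes.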

[1] = 12 h, 1 µM, compound concentration 1 uM, replicate 1
[2] = 12 h, 1 µM, compound concentration 1 uM, replicate 2
[3] = 12 h, 10 µM, compound concentration 10 uM, replicate 1
[4] = 12 h, 10 µM, compound concentration 10 uM, replicate 2
[5] = 24 h, 1 µM, compound concentration 1 uM, replicate 1
[6] = 24 h, 1 µM, compound concentration 1 uM, replicate 2
[7] = 24 h, 10 µM, compound concentration 10 uM, replicate 1
[8] = 24 h, 10 µM, compound concentration 10 uM, replicate 2
[9] = 48 h, 1 µM, compound concentration 1 uM, replicate 1
[10] = 48 h, 1 µM, compound concentration 1 uM, replicate 2
[11] = 48 h, 10 µM, compound concentration 10 uM, replicate 1
[12] = 48 h, 10 µM, compound concentration 10 uM, replicate 2

## CC(C)c1noc(N2CCC(COc3ccc(-c4ccc(S(C)(=O)=O)cc4)nc3)CC2)n1 [GSK-1292263]
[1]
  Population Apoptotic (%): 65%
  Population Fragmented Nuclei (%): 28%
  Population Healthy Nuclei (%): 45%
  Population Hoechst High Intensity Objects (%): 12%
  Population Membrane Permeable-Phenotype (%): 21%
  Population Mitochondria Different-Phenotype (%): 15%
  Population Mitotic Cells (%): 34%
  Population Normal (%): 87%
  Population Pyknosed Nuclei (%): 25%
  Population Tubulin-Different-Phenotype (%): 49%
  Total Cell Count: 128
[2]
  Population Apoptotic (%): 50%
  Population Fragmented Nuclei (%): 12%
  Population Healthy Nuclei (%): 85%
  Population Hoechst High Intensity Objects (%): 2%
  Population Membrane Permeable-Phenotype (%): 3%
  Population Mitochondria Different-Phenotype (%): 4%
  Population Mitotic Cells (%): 50%
  Population Normal (%): 97%
  Population Pyknosed Nuclei (%): 2%
  Population Tubulin-Different-Phenotype (%): 9%
  Total Cell Count: 89
[3]
  Population Apoptotic (%): 52%
  Population Fragmented Nuclei (%): 21%
  Population Healthy Nuclei (%): 45%
  Population Hoechst High Intensity Objects (%): 5%
  Population Membrane Permeable-Phenotype (%): 24%
  Population Mitochondria Different-Phenotype (%): 5%
  Population Mitotic Cells (%): 48%
  Population Normal (%): 94%
  Population Pyknosed Nuclei (%): 33%
  Population Tubulin-Different-Phenotype (%): 49%
  Total Cell Count: 160
[4]
  Population Apoptotic (%): 42%
  Population Fragmented Nuclei (%): 5%
  Population Healthy Nuclei (%): 83%
  Population Membrane Permeable-Phenotype (%): 3%
  Population Mitochondria Different-Phenotype (%): 10%
  Population Mitotic Cells (%): 57%
  Population Pyknosed Nuclei (%): 10%
  Population Tubulin-Different-Phenotype (%): 15%
  Total Cell Count: 76
[5]
  Population Apoptotic (%): 38%
  Population Fragmented Nuclei (%): 27%
  Population Healthy Nuclei (%): 39%
  Population Hoechst High Intensity Objects (%): 8%
  Population Membrane Permeable-Phenotype (%): 39%
  Population Mitochondria Different-Phenotype (%): 12%
  Population Mitotic Cells (%): 61%
  Population Normal (%): 91%
  Population Pyknosed Nuclei (%): 33%
  Population Tubulin-Different-Phenotype (%): 75%
  Total Cell Count: 112
[6]
  Population Apoptotic (%): 0%
  Population Fragmented Nuclei (%): 14%
  Population Healthy Nuclei (%): 83%
  Population Hoechst High Intensity Objects (%): 2%
  Population Membrane Permeable-Phenotype (%): 2%
  Population Mitochondria Different-Phenotype (%): 10%
  Population Mitotic Cells (%): 100%
  Population Normal (%): 97%
  Population Pyknosed Nuclei (%): 2%
  Population Tubulin-Different-Phenotype (%): 13%
  Total Cell Count: 103
[7]
  Population Apoptotic (%): 52%
  Population Fragmented Nuclei (%): 20%
  Population Healthy Nuclei (%): 45%
  Population Hoechst High Intensity Objects (%): 10%
  Population Membrane Permeable-Phenotype (%): 23%
  Population Mitochondria Different-Phenotype (%): 4%
  Population Mitotic Cells (%): 47%
  Population Normal (%): 89%
  Population Pyknosed Nuclei (%): 34%
  Population Tubulin-Different-Phenotype (%): 70%
  Total Cell Count: 178
[8]
  Population Apoptotic (%): 36%
  Population Fragmented Nuclei (%): 7%
  Population Healthy Nuclei (%): 79%
  Population Hoechst High Intensity Objects (%): 4%
  Population Membrane Permeable-Phenotype (%): 7%
  Population Mitochondria Different-Phenotype (%): 12%
  Population Mitotic Cells (%): 63%
  Population Normal (%): 95%
  Population Pyknosed Nuclei (%): 13%
  Population Tubulin-Different-Phenotype (%): 7%
  Total Cell Count: 91
[9]
  Population Apoptotic (%): 35%
  Population Fragmented Nuclei (%): 29%
  Population Healthy Nuclei (%): 54%
  Population Hoechst High Intensity Objects (%): 12%
  Population Membrane Permeable-Phenotype (%): 33%
  Population Mitochondria Different-Phenotype (%): 8%
  Population Mitotic Cells (%): 64%
  Population Normal (%): 88%
  Population Pyknosed Nuclei (%): 15%
  Population Tubulin-Different-Phenotype (%): 50%
  Total Cell Count: 100
[10]
  Population Apoptotic (%): 0%
  Population Fragmented Nuclei (%): 26%
  Population Healthy Nuclei (%): 73%
  Population Hoechst High Intensity Objects (%): 8%
  Population Membrane Permeable-Phenotype (%): 21%
  Population Mitochondria Different-Phenotype (%): 2%
  Population Mitotic Cells (%): 0%
  Population Normal (%): 91%
  Population Pyknosed Nuclei (%): 0%
  Population Tubulin-Different-Phenotype (%): 48%
  Total Cell Count: 70
[11]
  Population Apoptotic (%): 44%
  Population Fragmented Nuclei (%): 27%
  Population Healthy Nuclei (%): 54%
  Population Hoechst High Intensity Objects (%): 14%
  Population Membrane Permeable-Phenotype (%): 29%
  Population Mitochondria Different-Phenotype (%): 4%
  Population Mitotic Cells (%): 55%
  Population Normal (%): 85%
  Population Pyknosed Nuclei (%): 18%
  Population Tubulin-Different-Phenotype (%): 69%
  Total Cell Count: 184
[12]
  Population Apoptotic (%): 66%
  Population Fragmented Nuclei (%): 21%
  Population Healthy Nuclei (%): 74%
  Population Hoechst High Intensity Objects (%): 9%
  Population Membrane Permeable-Phenotype (%): 28%
  Population Mitochondria Different-Phenotype (%): 0%
  Population Mitotic Cells (%): 33%
  Population Normal (%): 90%
  Population Pyknosed Nuclei (%): 4%
  Population Tubulin-Different-Phenotype (%): 59%
  Total Cell Count: 77
